Converted amounts (≈) assume the structure as drawn.

In the first assay the test system is Pseudomonas aeruginosa. The assay can be described thus: Antibacterial activity against Pseudomonas aeruginosa ATCC 13525 after 24 hrs by MTT method. Format: functional, organism-based. The conditions noted are these: ATCC 13525, 24 h. A digest of the protocol:
(§1)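 Broth assay in Mueller-Hinton liquid medium. Compounds dissolved in DMSO (stock 50 μg/mL) and serially diluted into the medium. Inoculum approx. 10^5 cfu/mL, incubated 37 °C for 24 h. Afterwards MTT (2 mg/mL in 0.01 mol/L PBS, pH 7.4) added, 4-5 h at room temperature. Dye extracted with isopropanol containing 5% 1 mol/L HCl for 12 h, OD read at 570 nm. IC50 derived colorimetrically.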
(Formazan colour is commonly taken as a measure of viable cells.)
What is called IC50 is the concentration needed to halve the response being measured. High values mean weaker potency in that assay, low ones greater potency in that assay. `CC(C)(C)OC(=O)N1C(c2cc(C(C)(C)C)c(O)c(C(C)(C)C)c2)SC[C@H]1C(=O)O` (mixture of isomers) showed an IC50 of 0.39 µg/mL.
`O=C(O)[C@@H]1CSC(c2ccc(O)cc2)N1` (mixture of isomers): half-maximal inhibition (IC50) required 25 µg/mL.
Same read-out and setting: for `CC(C)(C)OC(=O)N1C(c2cc(Br)cc(Br)c2O)SC[C@H]1C(=O)O` (mixture of isomers) the value was 0.39 µg/mL; for `CC(C)(C)c1cc(C2N[C@H](C(=O)O)CS2)cc(C(C)(C)C)c1O` (mixture of isomers), 25 µg/mL; for `O=C(O)[C@@H]1CSC(c2cc(Br)cc(Br)c2O)N1` (mixture of isomers), 25 µg/mL.
Same read-out and setting: for `O=C(O)[C@@H]1CSC(c2cc(F)ccc2O)N1` (mixture of isomers) the value was 1.56 µg/mL; for `O=C(O)[C@@H]1CSC(c2cc(Cl)ccc2O)N1` (mixture of isomers), 3.12 µg/mL.
The same measure, in the same setting: for `COc1ccc(C2SC[C@@H](C(=O)O)N2C(=O)OC(C)(C)C)cc1` (mixture of isomers) the value was 0.39 µg/mL.
On to `CC(C)(C)OC(=O)N1C(c2cc(Cl)ccc2O)SC[C@H]1C(=O)O` (mixture of isomers), for which the IC50 stood at 0.39 µg/mL.
Turning to `CC(C)(C)OC(=O)N1C(c2cc(Br)ccc2O)SC[C@H]1C(=O)O` (mixture of isomers), half-maximal inhibition (IC50) required 0.78 µg/mL.
Same read-out and setting: for `O=C(O)[C@@H]1CSC(c2ccccc2)N1` (mixture of isomers) the value was more than 50 µg/mL.
Same read-out and setting: for `CC(C)(C)OC(=O)N1C(c2ccccc2)SC[C@H]1C(=O)O` (mixture of isomers) the value was 0.78 µg/mL; for `CC(C)(C)OC(=O)N1C(c2ccc(Br)cc2)SC[C@H]1C(=O)O` (mixture of isomers), 0.39 µg/mL.
On the same count and under the same terms, for `NC[C@H]1O[C@H](O[C@H]2[C@H](O)[C@@H](O[C@H]3O[C@H](CO)[C@@H](O)[C@H](N)[C@H]3O)[C@H](N)C[C@@H]2N)[C@H](N)[C@@H](O)[C@@H]1O` [BEKANAMYCIN] the value was 3.12 µg/mL (≈ 6.46 µM); for `CC(C)(C)OC(=O)N1C(c2cc(F)ccc2O)SC[C@H]1C(=O)O` (mixture of isomers), 0.195 µg/mL.
Regarding `CC1(C)S[C@@H]2[C@H](NC(=O)Cc3ccccc3)C(=O)N2[C@H]1C(=O)O` [PENICILLIN G], the IC50 turned out to be 6.25 µg/mL (≈ 18.7 µM). Against the preceding compound, the IC50 is about 32-fold higher.
Still for that read-out and setting: for `CC(C)(C)OC(=O)N1C(c2ccc(O)cc2)SC[C@H]1C(=O)O` (mixture of isomers) the value was 0.39 µg/mL; for `COc1ccc(C2N[C@H](C(=O)O)CS2)cc1` (mixture of isomers), more than 50 µg/mL; for `O=C(O)[C@@H]1CSC(c2cc(Br)ccc2O)N1` (mixture of isomers), 6.25 µg/mL.

A further assay concerns Staphylococcus aureus. The experiment in a line: Antibacterial activity against Staphylococcus aureus ATCC 6538 after 24 hrs by MTT method. Format: functional, organism-based. The conditions noted are these: ATCC 6538, 24 h. The gist of the method:
as §1
In turn, `CC(C)(C)OC(=O)N1C(c2cc(C(C)(C)C)c(O)c(C(C)(C)C)c2)SC[C@H]1C(=O)O` (mixture of isomers) yielded an IC50 of 1.56 µg/mL.
The same measure, in the same setting: for `O=C(O)[C@@H]1CSC(c2ccc(O)cc2)N1` (mixture of isomers) the value was more than 50 µg/mL.
The same measure, in the same setting: for `CC(C)(C)OC(=O)N1C(c2cc(Br)cc(Br)c2O)SC[C@H]1C(=O)O` (mixture of isomers) the value was 1.56 µg/mL; for `CC(C)(C)c1cc(C2N[C@H](C(=O)O)CS2)cc(C(C)(C)C)c1O` (mixture of isomers), 12.5 µg/mL; for `O=C(O)[C@@H]1CSC(c2cc(Br)cc(Br)c2O)N1` (mixture of isomers), more than 50 µg/mL.
On the same count and under the same terms, for `O=C(O)[C@@H]1CSC(c2cc(F)ccc2O)N1` (mixture of isomers) the value was 6.25 µg/mL; for `O=C(O)[C@@H]1CSC(c2cc(Cl)ccc2O)N1` (mixture of isomers), 6.25 µg/mL; for `COc1ccc(C2SC[C@@H](C(=O)O)N2C(=O)OC(C)(C)C)cc1` (mixture of isomers), 1.56 µg/mL.
`CC(C)(C)OC(=O)N1C(c2cc(Cl)ccc2O)SC[C@H]1C(=O)O` (mixture of isomers) returned an IC50 of 1.56 µg/mL.
As for `CC(C)(C)OC(=O)N1C(c2cc(Br)ccc2O)SC[C@H]1C(=O)O` (mixture of isomers), the IC50 was found to be 1.56 µg/mL.
The same measure, in the same setting: for `O=C(O)[C@@H]1CSC(c2ccccc2)N1` (mixture of isomers) the value was 12.5 µg/mL.
Same read-out and setting: for `CC(C)(C)OC(=O)N1C(c2ccccc2)SC[C@H]1C(=O)O` (mixture of isomers) the value was 0.78 µg/mL; for `CC(C)(C)OC(=O)N1C(c2ccc(Br)cc2)SC[C@H]1C(=O)O` (mixture of isomers), 3.12 µg/mL.
The same measure, in the same setting: for `NC[C@H]1O[C@H](O[C@H]2[C@H](O)[C@@H](O[C@H]3O[C@H](CO)[C@@H](O)[C@H](N)[C@H]3O)[C@H](N)C[C@@H]2N)[C@H](N)[C@@H](O)[C@@H]1O` [BEKANAMYCIN] the value was 1.56 µg/mL (≈ 3.23 µM); for `CC(C)(C)OC(=O)N1C(c2cc(F)ccc2O)SC[C@H]1C(=O)O` (mixture of isomers), 0.39 µg/mL; for `CC1(C)S[C@@H]2[C@H](NC(=O)Cc3ccccc3)C(=O)N2[C@H]1C(=O)O` [PENICILLIN G], 1.56 µg/mL (≈ 4.67 µM).
The compound `CC(C)(C)OC(=O)N1C(c2ccc(O)cc2)SC[C@H]1C(=O)O` (mixture of isomers) gave an IC50 of 3.12 µg/mL.
Same read-out and setting: for `COc1ccc(C2N[C@H](C(=O)O)CS2)cc1` (mixture of isomers) the value was 25 µg/mL; for `O=C(O)[C@@H]1CSC(c2cc(Br)ccc2O)N1` (mixture of isomers), 12.5 µg/mL.

The next assay has as its system Escherichia coli. The assay can be described thus: Antibacterial activity against Escherichia coli ATCC 35218 after 24 hrs by MTT method. Format: functional, organism-based. The conditions noted are these: ATCC 35218, 24 h. A digest of the protocol: as §1
`CC(C)(C)OC(=O)N1C(c2cc(C(C)(C)C)c(O)c(C(C)(C)C)c2)SC[C@H]1C(=O)O` (mixture of isomers) gave an IC50 of 0.69 µg/mL.
Still for that read-out and setting: for `O=C(O)[C@@H]1CSC(c2ccc(O)cc2)N1` (mixture of isomers) the value was more than 50 µg/mL.
`CC(C)(C)OC(=O)N1C(c2cc(Br)cc(Br)c2O)SC[C@H]1C(=O)O` (mixture of isomers) had an IC50 of 0.78 µg/mL.
On the same count and under the same terms, for `CC(C)(C)c1cc(C2N[C@H](C(=O)O)CS2)cc(C(C)(C)C)c1O` (mixture of isomers) the value was 25 µg/mL; for `O=C(O)[C@@H]1CSC(c2cc(Br)cc(Br)c2O)N1` (mixture of isomers), 12.5 µg/mL; for `O=C(O)[C@@H]1CSC(c2cc(F)ccc2O)N1` (mixture of isomers), 12.5 µg/mL.
On the same count and under the same terms, for `O=C(O)[C@@H]1CSC(c2cc(Cl)ccc2O)N1` (mixture of isomers) the value was 12.5 µg/mL.
The same measure, in the same setting: for `COc1ccc(C2SC[C@@H](C(=O)O)N2C(=O)OC(C)(C)C)cc1` (mixture of isomers) the value was 0.78 µg/mL; for `CC(C)(C)OC(=O)N1C(c2cc(Cl)ccc2O)SC[C@H]1C(=O)O` (mixture of isomers), 1.56 µg/mL; for `CC(C)(C)OC(=O)N1C(c2cc(Br)ccc2O)SC[C@H]1C(=O)O` (mixture of isomers), 1.56 µg/mL.
As to `O=C(O)[C@@H]1CSC(c2ccccc2)N1` (mixture of isomers), inhibition was half-maximal at 25 µg/mL (IC50).
In turn, `CC(C)(C)OC(=O)N1C(c2ccccc2)SC[C@H]1C(=O)O` (mixture of isomers) showed an IC50 of 0.39 µg/mL.
Same read-out and setting: for `CC(C)(C)OC(=O)N1C(c2ccc(Br)cc2)SC[C@H]1C(=O)O` (mixture of isomers) the value was 0.39 µg/mL; for `NC[C@H]1O[C@H](O[C@H]2[C@H](O)[C@@H](O[C@H]3O[C@H](CO)[C@@H](O)[C@H](N)[C@H]3O)[C@H](N)C[C@@H]2N)[C@H](N)[C@@H](O)[C@@H]1O` [BEKANAMYCIN], 3.12 µg/mL (≈ 6.46 µM); for `CC(C)(C)OC(=O)N1C(c2cc(F)ccc2O)SC[C@H]1C(=O)O` (mixture of isomers), 0.78 µg/mL.
The same measure, in the same setting: for `CC1(C)S[C@@H]2[C@H](NC(=O)Cc3ccccc3)C(=O)N2[C@H]1C(=O)O` [PENICILLIN G] the value was 6.25 µg/mL (≈ 18.7 µM).
Same read-out and setting: for `CC(C)(C)OC(=O)N1C(c2ccc(O)cc2)SC[C@H]1C(=O)O` (mixture of isomers) the value was 0.78 µg/mL.
With `COc1ccc(C2N[C@H](C(=O)O)CS2)cc1` (mixture of isomers), the IC50 was more than 50 µg/mL.
The same measure, in the same setting: for `O=C(O)[C@@H]1CSC(c2cc(Br)ccc2O)N1` (mixture of isomers) the value was 25 µg/mL.

For a further assay, the system named is Bacillus subtilis. The experiment in a line: Antibacterial activity against Bacillus subtilis ATCC 6633 after 24 hrs by MTT method. Format: functional, organism-based. The following applies: ATCC 6633, 24 h. The gist of the method:
as §1
As to `CC(C)(C)OC(=O)N1C(c2cc(C(C)(C)C)c(O)c(C(C)(C)C)c2)SC[C@H]1C(=O)O` (mixture of isomers), the midpoint of inhibition, the IC50, lay at 0.39 µg/mL.
On to `O=C(O)[C@@H]1CSC(c2ccc(O)cc2)N1` (mixture of isomers), for which the midpoint of inhibition, the IC50, lay at 25 µg/mL.
Still for that read-out and setting: for `CC(C)(C)OC(=O)N1C(c2cc(Br)cc(Br)c2O)SC[C@H]1C(=O)O` (mixture of isomers) the value was 3.12 µg/mL; for `CC(C)(C)c1cc(C2N[C@H](C(=O)O)CS2)cc(C(C)(C)C)c1O` (mixture of isomers), 25 µg/mL.
The same measure, in the same setting: for `O=C(O)[C@@H]1CSC(c2cc(Br)cc(Br)c2O)N1` (mixture of isomers) the value was 12.5 µg/mL; for `O=C(O)[C@@H]1CSC(c2cc(F)ccc2O)N1` (mixture of isomers), 3.12 µg/mL; for `O=C(O)[C@@H]1CSC(c2cc(Cl)ccc2O)N1` (mixture of isomers), 12.5 µg/mL.
In turn, `COc1ccc(C2SC[C@@H](C(=O)O)N2C(=O)OC(C)(C)C)cc1` (mixture of isomers) showed an IC50 of 3.12 µg/mL.
On the same count and under the same terms, for `CC(C)(C)OC(=O)N1C(c2cc(Cl)ccc2O)SC[C@H]1C(=O)O` (mixture of isomers) the value was 1.56 µg/mL; for `CC(C)(C)OC(=O)N1C(c2cc(Br)ccc2O)SC[C@H]1C(=O)O` (mixture of isomers), 1.56 µg/mL; for `O=C(O)[C@@H]1CSC(c2ccccc2)N1` (mixture of isomers), 3.12 µg/mL.
Still for that read-out and setting: for `CC(C)(C)OC(=O)N1C(c2ccccc2)SC[C@H]1C(=O)O` (mixture of isomers) the value was 3.12 µg/mL; for `CC(C)(C)OC(=O)N1C(c2ccc(Br)cc2)SC[C@H]1C(=O)O` (mixture of isomers), 3.12 µg/mL.
Still for that read-out and setting: for `NC[C@H]1O[C@H](O[C@H]2[C@H](O)[C@@H](O[C@H]3O[C@H](CO)[C@@H](O)[C@H](N)[C@H]3O)[C@H](N)C[C@@H]2N)[C@H](N)[C@@H](O)[C@@H]1O` [BEKANAMYCIN] the value was 0.39 µg/mL (≈ 0.807 µM); for `CC(C)(C)OC(=O)N1C(c2cc(F)ccc2O)SC[C@H]1C(=O)O` (mixture of isomers), 0.39 µg/mL; for `CC1(C)S[C@@H]2[C@H](NC(=O)Cc3ccccc3)C(=O)N2[C@H]1C(=O)O` [PENICILLIN G], 1.56 µg/mL (≈ 4.67 µM).
In turn, `CC(C)(C)OC(=O)N1C(c2ccc(O)cc2)SC[C@H]1C(=O)O` (mixture of isomers) yielded an IC50 of 0.39 µg/mL.
In turn, `COc1ccc(C2N[C@H](C(=O)O)CS2)cc1` (mixture of isomers) yielded an IC50 of 12.5 µg/mL. Against the preceding compound, the IC50 is about 32-fold higher.
Same read-out and setting: for `O=C(O)[C@@H]1CSC(c2cc(Br)ccc2O)N1` (mixture of isomers) the value was 12.5 µg/mL.
